Screening results from PubChem BioAssay.
MOR-DOR ag: agonists of OPRM1-OPRD1 heterodimerization, primary screen, cell-based, luminescence; cells; activation, % at 9.3 µM; Mu-type opioid receptor (Homo sapiens) + Delta-type opioid receptor (Homo sapiens), …; 0.3% of 340,000 active; in the data active = activation above about 18%
Target sequence (P35372 whole entry, looked up): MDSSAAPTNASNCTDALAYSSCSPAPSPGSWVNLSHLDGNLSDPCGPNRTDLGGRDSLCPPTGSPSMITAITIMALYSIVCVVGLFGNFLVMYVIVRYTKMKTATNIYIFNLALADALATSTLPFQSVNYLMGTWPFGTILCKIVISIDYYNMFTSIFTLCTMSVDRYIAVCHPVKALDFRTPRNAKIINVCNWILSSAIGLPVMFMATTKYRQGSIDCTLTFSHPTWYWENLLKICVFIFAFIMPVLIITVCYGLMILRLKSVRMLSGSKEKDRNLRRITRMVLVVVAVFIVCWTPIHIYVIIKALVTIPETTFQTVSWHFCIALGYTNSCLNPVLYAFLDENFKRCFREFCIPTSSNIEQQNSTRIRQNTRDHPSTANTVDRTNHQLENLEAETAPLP
Target sequence (P41143 whole entry, looked up): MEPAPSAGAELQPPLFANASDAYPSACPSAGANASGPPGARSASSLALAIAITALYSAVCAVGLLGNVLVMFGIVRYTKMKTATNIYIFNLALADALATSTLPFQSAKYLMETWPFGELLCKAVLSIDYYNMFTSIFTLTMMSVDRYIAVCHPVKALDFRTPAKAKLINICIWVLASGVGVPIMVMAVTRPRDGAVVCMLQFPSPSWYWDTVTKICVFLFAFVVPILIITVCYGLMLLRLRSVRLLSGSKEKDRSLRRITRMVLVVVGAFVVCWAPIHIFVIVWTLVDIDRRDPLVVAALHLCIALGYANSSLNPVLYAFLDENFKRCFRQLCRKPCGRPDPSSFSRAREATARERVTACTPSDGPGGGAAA
OPRM1-OPRD1 inv: inverse agonists of MOR-DOR heterodimerization, primary screen, cell-based, luminescence; Mu-type opioid receptor (Homo sapiens) + Delta-type opioid receptor (Homo sapiens), …; cell-based MOR-DOR heterodimer luminescence, inverse agonism; inhibition, % at 9.3 µM; 0.21% of 340,000 active; AID 504357, 2011; in the data active = inhibition above about 22%, passing the limit was not always enough
HTR5A ag ctr: HTR5A agonists in luminescence cell assay, primary screen, counter-screen for OPRM1-OPRD1 heterodimer agonist project, full-deck HTS. activation, % at 9.3 µM. cell-based. 5-hydroxytryptamine receptor 5A (Homo sapiens), P47898. 0.61% of 340,000 active; in the data active = activation mostly above about 9.5%, no sharp cut-off; inactive = mostly below about 7.6%
HTR5A inv ag: HTR5A inverse agonists in luminescence cell assay, primary screen, counter-screen for OPRM1-OPRD1 heterodimer inverse agonist project, full-deck HTS; 5-hydroxytryptamine receptor 5A (Homo sapiens), P47898; inhibition, % at 9.3 µM; 0.083% of 340,000 active; AID 504634, 2011; HTR5A cell line, inverse agonism; in the data active = inhibition mostly above about 23%, no sharp cut-off; inactive = mostly below about 18%
Hep lipid drop: inhibitors of hepatocyte lipid droplet formation, primary screen, imaging, high-throughput imaging, BODIPY stain. inhibition, % at 6.5 µM. AID 1656, 2009. AML12 mouse hepatocytes, oleate lipid droplets. 0.4% of 240,000 active;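 active = lipid droplet intensity inhibited by at least 50%, with more than 500 cells counted; inconclusive = wells with under 300 cells, treated as cytotoxic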
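material = mouse AML12 hepatocyte cell line, fixed after treatment | also added = 100 µM oleic acid challenge | doses = compound at 6.5 µM only | schedule = overnight exposure | technique = Image-based BODIPY and DAPI two-channel analysis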
Numbers stand for hits; . = inactive; ? = inconclusive; / = no result shown. Most compounds without a hit are left out; they make up all but 1.4% or so of the library.

SMILES	MOR-DOR ag	OPRM1-OPRD1 inv	HTR5A ag ctr	HTR5A inv ag	Hep lipid drop
O=C(CSc1nc(-c2ccccc2)cs1)Nc1nccs1	.	.	11	.	.
Cc1nn(-c2ccccn2)c2c1C(c1ccccc1Cl)C1=C(N2)c2ccccc2C1=O (stereo not given)	.	26	.	.	.
O=C(Nc1ccc(N2CCN(C(=O)c3ccco3)CC2)cc1)c1ccc([N+](=O)[O-])cc1Cl	.	.	10	.	.
O=C(CSc1ncn[nH]1)Nc1ccc2c(c1)CCC2	.	.	12	.	.
Cc1csc(Cn2c(CN(C)C)nc3ccccc3c2=O)n1	.	.	.	.	.
CCOc1ccc(NC(=O)Nc2ccc3c(c2)N(C)C(=O)CS3)cc1	.	.	.	.	.
Cc1cc(Cl)ccc1OC(C)C(=O)OCC(=O)c1ccc[nH]1 (stereo not given)	.	.	.	.	/
COc1ccc(CC(=O)Nc2cccc(-c3nnc(-c4ccc(C)cc4)o3)c2)cc1OC	20	.	17	.	.
CCOC(=O)/C(=C/c1ccc(OC(F)F)cc1)C1=Nn2c(nnc2-c2ccc(Cl)cc2)SC1	.	.	8.4	.	/
O=C(O)COCC(=O)Nc1ccc(-n2cnnn2)cc1	.	.	11	.	.
Cc1ccn2c(CNCC3COCCO3)c(C(=O)N3CCCCCC3)nc2c1 (stereo not given)	.	.	.	.	.
C[C@@]12CCC=C[C@H]1[C@H](c1ccc(C(F)(F)F)cc1)N(Cc1ccccc1)C2=O	.	.	13.3	.	.
Cc1ccc(NC(=O)c2ccc(NC(=O)c3ccccc3)cc2)cc1C	.	.	13	.	.
CCOC(=O)c1c(-c2ccccc2)oc2cc(CN(C)C)c(O)c(CN(C)C)c12	.	.	12	.	/
CCN(CC)CCNC(CC(=O)Nc1ccc(Cl)cc1Cl)C(=O)O (stereo not given)	.	.	.	.	62.6
CCOC(=O)C(NC(=O)c1cccc(Cl)c1)(OCc1ccccc1)C(F)(F)F (stereo not given)	.	.	.	.	71
CC(C)(C)C1CCc2sc(C(=O)NNC(=O)CCl)cc2C1 (stereo not given)	38	.	57	.	.
Cc1nc2sc(C(=O)OC(C)C)c(N)c2c(C)c1C	.	.	8.8	.	.
CCOC(=O)Cn1cnc([N+](=O)[O-])n1	.	.	.	.	.
O=C1c2ccccc2N(Cc2ccc(Cl)cc2)C2=NCCN12	.	.	11	.	.
O=C1C(Cc2ccccc2)Nc2ncnc(N3CCN(c4ccccc4)CC3)c2N1Cc1ccccc1 (stereo not given)	.	.	.	.	/
COc1ccccc1C(=O)OCc1c(F)cccc1Cl	.	.	.	.	/
CC1CC(=O)C(C(C2=C(O)CC(C)CC2=O)c2ccccc2)=C(O)C1 (stereo not given)	.	.	9.3	.	/
Cc1ccccc1NC(=S)NC1(C)CCS(=O)(=O)C1 (stereo not given)	.	.	.	.	.
COc1cccc(CN(C(=O)c2ccco2)C2CCS(=O)(=O)C2)c1 (stereo not given)	.	.	12.7	.	.
SMILES	MOR-DOR ag	OPRM1-OPRD1 inv	HTR5A ag ctr	HTR5A inv ag	Hep lipid drop
CCN(CC)Cc1c(C(=O)N/N=C/c2c(Cl)cccc2Cl)nnn1-c1nonc1N	.	.	.	.	.
O=C(CN(C(=O)c1ccco1)c1cccc(F)c1)NCc1ccc(F)cc1	.	.	11	.	/
Cc1ccc(NC(=O)CSc2nc(-c3ccco3)nc3cc(=O)[nH]n23)c(Cl)c1	.	.	.	.	.
COc1ccc(NC(=O)NCCCN2CCN(c3cc(C)ccc3C)CC2)cc1	.	.	.	.	.
O=C(OCc1nc2ccccc2s1)c1ccc(Br)o1	.	.	.	.	.
COc1ccc(/C=N/NC(=O)c2sccc2C)c2ccccc12	.	.	13	.	/
COc1ccc(Nc2nc(Nc3ccc(OC)cc3)nc(-n3[nH]c(=O)c(C)c3C)n2)cc1	.	.	.	43	/
O=C(NCC1CC1)Nc1cccs1	.	.	.	.	.
CN(C)CCCN(C(=O)c1ccc(N2C(=O)CCC2=O)cc1)c1nc2c(F)cccc2s1	.	.	13	.	.
COc1ccc2nc(N=NC3=C(O)CC(C)(C)CC3=O)sc2c1	.	.	.	.	.
COc1cccc(CNC(=O)Cc2ccc(OC)c(S(=O)(=O)N3CCOCC3)c2)c1	.	.	.	.	/
COCC(C)n1c(C)cc(C(=O)COC(=O)c2c(C)nn(-c3ccccc3)c2C)c1C (stereo not given)	.	.	10	.	/
O=C(NCCCN1CCCC(O)C1)c1cc(COc2ccc(F)cc2F)on1 (stereo not given)	.	.	.	.	.
Cc1ccc2c(c1)NC(=O)C(CC(=O)Nc1ccc(Br)c(C)c1)O2 (stereo not given)	.	.	.	.	.
O=C(Nc1ccc(N2CCN(C(=O)c3ccco3)CC2)c(Cl)c1)c1cc2ccccc2o1	.	.	14	.	.
Cc1ccc(CN2C(=O)C(Cc3ccccc3)Nc3ncnc(N4CCN(c5ccccc5)CC4)c32)cc1 (stereo not given)	.	51	.	55	/
Cc1[nH]nc2nc(SCC(=O)NCCC3=CCCCC3)n(-c3ccc(Br)cc3)c(=N)c12	24.7	.	14.9	.	.
CCCC(=O)N(Cc1cc(=O)[nH]c2ccccc12)c1cccc(C)c1	.	.	.	.	.
Cc1ccc(Cl)cc1N1CCN(C(=O)c2noc(C)c2[N+](=O)[O-])CC1	.	.	10.0	.	.
O=C(/C=C/c1ccc(F)cc1)NCC1(c2ccccc2)CCOCC1	.	.	.	.	.
COc1ccccc1-c1cn[nH]c1-c1ccc(OCc2ccccc2)cc1O	.	.	12.1	.	.
NC(=O)c1ccccc1OCC(=O)c1ccc(Cl)cc1	.	.	.	.	.
Cn1c(=O)[nH]c(=O)c2c1nc(NC1CCCC1)n2Cc1ccccc1	.	.	10.0	.	.
CCc1ccc(C(C)NC(=O)c2ccc3c(c2)OCO3)cc1 (stereo not given)	.	.	.	.	.
CCN(CC)c1ccc(/C=N/NC(=S)NCc2ccccc2)cc1	.	.	13.7	.	/
SMILES	MOR-DOR ag	OPRM1-OPRD1 inv	HTR5A ag ctr	HTR5A inv ag	Hep lipid drop
Cc1cccc(Cl)c1NC(=S)NN	.	.	13.2	.	.
CC1(C)CN(c2ccc(C(=O)c3ccccc3)cc2)C1=O	.	.	.	.	.
CC(=O)N1CCN(c2ccc(S(C)(=O)=O)cc2[N+](=O)[O-])CC1	.	.	.	.	.
COCCN(C(=O)COC(=O)c1ccc(C)o1)c1c(N)n(Cc2ccccc2)c(=O)[nH]c1=O	.	.	.	.	/
CC(C)c1cc(C(=O)NNC(=S)NCc2ccco2)c(O)c(C(C)C)c1	.	.	10	.	.
CC(C)c1ccc(/C=C/C(=O)Nc2nc3ccc([N+](=O)[O-])cc3s2)cc1	.	.	.	.	/
